Results as given in ChEMBL document CHEMBL1158902, “Polyprenylated benzophenones from Garcinia assigu and their potential cancer chemopreventive activities” (J Nat Prod, 2003).
pIC50: −log10 of the molar value.

Experiments:
Raji [1] = assay: Inhibition of TPA-induced EBV-early antigen activation in human Raji cells at 32 nmol after 48 hrs relative to TPA; type: cell-based; set-up: scale not given: the % may be the effect or the level left; settings: human gammaherpesvirus 4
Procedure, shortened: (§1)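 Raji cells at 10^6 cells/mL were resuspended in RPMI 1640 with 10% FCS. Induction used 4 mM n-butyric acid plus 32 pmol TPA (20 ng/mL), with test compound added in DMSO. After 48 h at 37 °C, EA-positive cells were scored blind, at least 500 cells per assay. Activation is expressed as % of TPA-only control (100%) ± SD.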

Raji [2] = assay: Inhibition of TPA-induced EBV-early antigen activation in human Raji cells at 16 nmol after 48 hrs relative to TPA; type: cell-based; set-up: scale not given: the % may be the effect or the level left; settings: human gammaherpesvirus 4; procedure, shortened: as §1
Raji [3] = assay: Inhibition of TPA-induced EBV-early antigen activation in human Raji cells at 3.2 nmol after 48 hrs relative to TPA; type: cell-based; set-up: scale not given: the % may be the effect or the level left; settings: human gammaherpesvirus 4; procedure, shortened: as §1
Raji [4] = assay: Inhibition of TPA-induced EBV-early antigen activation in human Raji cells at 0.32 nmol after 48 hrs relative to TPA; type: cell-based; set-up: scale not given: the % may be the effect or the level left; settings: human gammaherpesvirus 4; procedure, shortened: as §1
[5] = Cytotoxicity against human Raji cells assessed as cell viability at 32 nmol after 48 hrs by trypan blue assay; type: cell-based; settings: read-out: Activity
Procedure, shortened: (§2)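 Raji cells grown to 10^6 cells/mL, pelleted, and resuspended in RPMI 1640 with 10% FCS. Medium held 4 mM n-butyric acid, 32 pmol TPA (20 ng/mL, in DMSO) and test compound in DMSO. Incubated 48 h at 37 °C. Cell number and viability counted by hemocytometer with Trypan Blue; at least 60% survival required for a valid result.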

[6] = Cytotoxicity against human Raji cells assessed as cell viability at 16 nmol after 48 hrs by trypan blue assay; type: cell-based; settings: read-out: Activity; procedure, shortened: as §2
[7] = Cytotoxicity against human Raji cells assessed as cell viability at 3.2 nmol after 48 hrs by trypan blue assay; type: cell-based; settings: read-out: Activity; procedure, shortened: as §2
[8] = Cytotoxicity against human Raji cells assessed as cell viability at 0.32 nmol after 48 hrs by trypan blue assay; type: cell-based; settings: read-out: Activity; procedure, shortened: as §2
[9] = test system: Radical scavenging activity; assay: Antioxidant activity assessed as DPPH radical scavenging activity; type: functional
Procedure, shortened: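 Test compound in ethanol mixed with 2 mL of 0.1 mM DPPH solution; held 30 min at room temperature, then absorbance at 520 nm read. EC50 estimated by probit transformation; IC50 as mean ± SD of five replicates.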

Row | Molecule | pIC50 [9] | Activity (Raji [1]) [%] | Activity (Raji [2]) [%] | Activity (Raji [3]) [%] | Activity (Raji [4]) [%] | viability at 48 h, 32 nmol [5] [%] | viability at 48 h, 16 nmol [6] [%] | viability at 48 h, 3.2 nmol [7] [%] | viability at 48 h, 0.32 nmol [8] [%]
1 | COc1cc(C(=O)C2=C3OC(C)(C)[C@@H](CC=C(C)C)C[C@@]34C[C@@H](CC=C(C)C)C(C)(C)[C@@](CC=C(C)C)(C2=O)C4=O)ccc1O | < 4.00 | 18.5 | 60.1 | 89 | 100 | 60 | > 80 | > 80 | > 80
2 | C=C(C)[C@@H](CC=C(C)C)C[C@@]12C[C@@H](CC=C(C)C)C(C)(C)[C@@](CC=C(C)C)(C(=O)C(C(=O)c3ccc(O)c(OC)c3)=C1O)C2=O | < 4.00 | 19.7 | 54.9 | 88.1 | 100 | 60 | > 80 | > 80 | > 80
3 | CC1(C)[C@@H](O)CC[C@]2(C)[C@H]3C(=O)C=C4[C@@H]5C[C@@](C)(C(=O)O)CC[C@]5(C)CC[C@@]4(C)[C@]3(C)CC[C@@H]12 [ENOXOLONE] |  | 15.6 | 54.3 | 100 | 100 | > 80 | > 80 | > 80 | 
4 | O=C(c1ccc(O)c(O)c1)c1c(O)cc(O)cc1O [MACLURIN] |  | 0 | 52.7 | 80.2 | 94.3 | 70 | > 80 | > 80 | > 80

The next lines start with results.

Row | pIC50 [9] | Molecule | Activity (Raji [1]) [%] | Activity (Raji [2]) [%] | Activity (Raji [3]) [%] | Activity (Raji [4]) [%] | viability at 48 h, 32 nmol [5] [%] | viability at 48 h, 16 nmol [6] [%] | viability at 48 h, 3.2 nmol [7] [%] | viability at 48 h, 0.32 nmol [8] [%]
5 | 4.88 | CC(C)=CC[C@H]1C[C@@]23C[C@@H](CC=C(C)C)C(C)(C)[C@@](CC=C(C)C)(C(=O)C(C(=O)c4ccc(O)c(O)c4)=C2OC1(C)C)C3=O [CAMBOGIN] | 17.7 | 56 | 87.1 | 100 | 60 | > 80 | > 80 | > 80
6 | < 4.00 | CC(C)=CC[C@@H]1C[C@@]2(CC=C(C)C)C(=O)[C@](CC=C(C)C)(C(=O)C(C(=O)c3ccccc3)=C2O)C1(C)C [CLUSIANONE] | 17.4 | 53.7 | 87.7 | 100 | 60 | > 80 | > 80 | > 80
7 | 4.99 | C=C(C)[C@@H](CC=C(C)C)C[C@@]12C[C@@H](CC=C(C)C)C(C)(C)[C@@](CC=C(C)C)(C(=O)C(C(=O)c3ccc(O)c(O)c3)=C1O)C2=O [GARCINOL] | 14.4 | 47 | 84.9 | 100 | 60 | > 80 | > 80 | > 80
8 | 4.64 | VITAMIN E |  |  |  |  |  |  |  | 
